Laboratory results as given in ChEMBL document CHEMBL4024789, “Neutral Porphyrin Derivative Exerts Anticancer Activity by Targeting Cellular Topoisomerase I (Top1) and Promotes Apoptotic Cell Death without Stabilizing Top1-DNA Cleavage Complexes” (J Med Chem, 2018).
The source made the active and inactive calls. The rule behind the calls is not given here.

Legend:
[1] = biological target: T1, DNA topoisomerase 1 (Homo sapiens, UniProt P11387); test: (§1) Inhibition of recombinant human topoisomerase-1 expressed in baculovirus infected sf9 cells using supercoiled pBS SK(+) DNA as substrate after 15 mins by ethidium bromide staining based agarose gel electrophoresis method
T1 sequence (P11387 whole entry): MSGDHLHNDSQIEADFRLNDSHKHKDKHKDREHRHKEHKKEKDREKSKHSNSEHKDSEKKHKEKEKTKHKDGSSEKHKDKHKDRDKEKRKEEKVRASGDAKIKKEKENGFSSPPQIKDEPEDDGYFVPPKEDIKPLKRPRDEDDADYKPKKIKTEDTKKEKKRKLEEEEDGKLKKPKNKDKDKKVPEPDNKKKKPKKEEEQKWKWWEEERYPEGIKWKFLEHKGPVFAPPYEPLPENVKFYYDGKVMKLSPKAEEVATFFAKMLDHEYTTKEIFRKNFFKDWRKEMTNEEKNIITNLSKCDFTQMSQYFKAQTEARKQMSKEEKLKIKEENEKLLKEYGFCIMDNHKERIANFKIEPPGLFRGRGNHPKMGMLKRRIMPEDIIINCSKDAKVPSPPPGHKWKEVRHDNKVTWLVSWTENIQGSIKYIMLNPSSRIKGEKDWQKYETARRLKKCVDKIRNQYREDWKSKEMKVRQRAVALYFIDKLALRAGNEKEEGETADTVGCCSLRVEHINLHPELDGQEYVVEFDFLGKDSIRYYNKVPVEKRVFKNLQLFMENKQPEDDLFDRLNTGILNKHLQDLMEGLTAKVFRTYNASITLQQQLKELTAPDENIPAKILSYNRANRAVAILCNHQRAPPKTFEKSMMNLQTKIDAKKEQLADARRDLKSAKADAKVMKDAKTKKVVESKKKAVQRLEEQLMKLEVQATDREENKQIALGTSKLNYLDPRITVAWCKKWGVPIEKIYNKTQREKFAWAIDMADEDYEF
How it was run: (§2)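 Relaxation assay: 90 fmol supercoiled pBS (SK+) DNA with 30 fmol recombinant Top1 (Sf-9/baculovirus). Compound either preincubated with Top1 for 5 min before DNA addition, or added simultaneously with DNA; then 37 °C for 15 min. Vehicle 2% DMSO. Read on 1% agarose gel. EC50 from mean ± SD of three experiments.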

[2] = biological target: T2, DNA topoisomerase 1 (Homo sapiens) (UniProt P11387); test: as §1, with “cells at 1 uM” for “cells”, “substrate preincubated for 5 mins followed by substrate addition measured” for “substrate”, “method relative to control” for “method”; how it was run: as §2
T2 sequence (whole entry): T1 sequence (P11387 whole entry)

[3] = biological target: T2, DNA topoisomerase 1 (Homo sapiens); test: Ratio of EC50 for recombinant human topoisomerase-1 expressed in baculovirus infected sf9 cells simultaneously incubated with substrate to EC50 for recombinant human topoisomerase-1 expressed in baculovirus infected sf9 cells preincubated for 5 mins followed by substrate addition
How it was run: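 Recombinant human Top1 purified from baculovirus-infected Sf-9 cells; 30 fmol enzyme with 90 fmol supercoiled pBS (SK+) DNA (3:1 molar ratio) in relaxation buffer. Compound either preincubated with enzyme 5 min before DNA, or added simultaneously; then 37 °C, 15 min. Relaxation on 1% agarose; % inhibition quantified, EC50 from three experiments (mean ± SD).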

[4] = biological target: T2, DNA topoisomerase 1 (Homo sapiens); test: Inhibition of topoisomerase-1 in human MCF7 whole cell extracts at 0.25 to 5 uM using supercoiled pBS SK(+) DNA as substrate after 15 mins by ethidium bromide staining based agarose gel electrophoresis method
How it was run: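 Ex vivo relaxation assay with MCF7 whole-cell lysate as the Top1 source and supercoiled pBS (SK+) DNA. Compound either preincubated with lysate for 5 min before DNA, or added simultaneously; then 37 °C for 15 min. CPT control at 5 μM. Read on agarose gel; mean ± SD, n=3.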

[5] = biological target: T2, DNA topoisomerase 1 (Homo sapiens); test: Inhibition of CPT-induced recombinant human topoisomerase1-supercoiled pBS SK(+) DNA cleavage complex after 30 mins using topoisomerase1 expressed in baculovirus infected sf9 cells by ethidium bromide staining based agarose gel electrophoresis method
How it was run: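 Plasmid cleavage assay: 50 fmol supercoiled pBS (SK+) with 100 fmol recombinant Top1 plus compound or CPT, or Top1 with CPT before compound addition, at 37 °C for 30 min. Nicked (form II) and supercoiled (form I) DNA resolved by gel.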

[6] = biological target: T1, DNA topoisomerase 1; test: Binding affinity to recombinant human topoisomerase-1 expressed in baculovirus infected sf9 cells by spectrofluorimetric method
How it was run: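 Purified Top1 (200 nM) incubated with compound at 0–11 μM, 25 °C, 10 min. Tryptophan emission read at 350 nm (ex 295 nm). Fraction bound B = (F0 – F)/Fmax, with Fmax taken from a double-reciprocal 1/(F0 – F) vs 1/[X] plot; KD derived from this. Mean ± SD, n=3.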

[7] = biological target: T2, DNA topoisomerase 1 (Homo sapiens); test: Reversible inhibition of recombinant human topoisomerase-1 expressed in baculovirus infected sf9 cells at 1 uM using supercoiled pBS SK(+) DNA as substrate preincubated for 5 mins followed by substrate addition and subsequent 40 fold compound dilution measured after 15 mins by ethidium bromide staining based agarose gel electrophoresis method
How it was run: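 Recombinant Top1 (100 fmol) preincubated with 1 μM compound for 5 min at 37 °C in relaxation buffer. Mixture diluted 5-, 10-, 20- or 40-fold (final 0.2–0.025 μM), then 50 fmol pBS (SK+) DNA added and incubated 15 min at 37 °C. Three repeats performed.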

[8] = test system: MCF7; test: Induction of apoptosis in human MCF7 cells at 10 to 20 uM after 12 hrs by Annexin V-FITC/propidium iodide staining based confocal laser microscopic method relative to control; type: functional
How it was run: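 MCF7 cells exposed 12 h, with or without NAC (10 mM) 30 min pretreatment. Phosphatidylserine detected with annexin V-FITC, nuclei counterstained with PI, confocal imaging; annexin V-positive cells counted from ~100 cells (average ± SEM).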

[9] = biological target: T2, DNA topoisomerase 1 (Homo sapiens); test: Induction of proteasome-mediated topoisomerase-1 degradation in human MCF7 cells at 10 uM up to 12 hrs in presence of proteasome inhibitor MG132 by Western blot method; type: cell-based
How it was run: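 Whole-cell extracts of MCF7 cells treated with 10 μM for the indicated times, or preincubated with MG132 (100 nM) for 4 h before 12 h compound exposure. Top1 detected by Western blot with mouse monoclonal anti-Top1 (C21).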

[10] = biological target: T2, DNA topoisomerase 1 (Homo sapiens); test: Inhibition of topoisomerase-1- genomic DNA cleavage complex in human MCF7 cells at 20 uM after 12 hrs by ICE assay; type: cell-based
How it was run: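 ICE bioassay in MCF7 cells. Treatment was CPT (10 μM) or compound (20 μM) for 12 h, or CPT for 6 h then compound for a further 6 h. Genomic DNA (0.5–4 μg) probed with anti-Top1 antibody. Quantified with n = 3, ± SEM, t test.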

- EC50 [1]: 1470 nM
- inhibition [2]: 85 to 99%
- Ratio EC50 [3]: 4 to 5
- inhibition [4]: Active
- inhibition [5]: Dose-dependent effect
- Kd [6]: 381 nM
- inhibition [7]: Active
- Activity [9]: inactive
- inhibition [10]: Active
Structure (SMILES): CN(C)c1ccc(-c2c3nc(c(-c4ccc(N(C)C)cc4)c4ccc([nH]4)c(-c4ccc(C(=O)O)cc4)c4nc(c(-c5ccc(C(=O)O)cc5)c5ccc2[nH]5)C=C4)C=C3)cc1
- fold change (FC) [8]: 7
